KDM4C inh – inhibitors of GASC-1 (KDM4C) histone demethylase, primary screen, biochemical, single concentration HTS. inhibition, % at 12.5 µM. GST-KDM4C 2-372, H3K9me3 peptide, LANCE TR-FRET. hit rate 0.15% among 96,000;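 active means mean replicate inhibition above about 25%, with at least 55% of replicates also reaching it, limit read from the data, passing the limit was not always enough; inconclusive means only one of those two conditions met; inactive means neither condition met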
Target sequence (Q9H3R0 2-372 limits assumed): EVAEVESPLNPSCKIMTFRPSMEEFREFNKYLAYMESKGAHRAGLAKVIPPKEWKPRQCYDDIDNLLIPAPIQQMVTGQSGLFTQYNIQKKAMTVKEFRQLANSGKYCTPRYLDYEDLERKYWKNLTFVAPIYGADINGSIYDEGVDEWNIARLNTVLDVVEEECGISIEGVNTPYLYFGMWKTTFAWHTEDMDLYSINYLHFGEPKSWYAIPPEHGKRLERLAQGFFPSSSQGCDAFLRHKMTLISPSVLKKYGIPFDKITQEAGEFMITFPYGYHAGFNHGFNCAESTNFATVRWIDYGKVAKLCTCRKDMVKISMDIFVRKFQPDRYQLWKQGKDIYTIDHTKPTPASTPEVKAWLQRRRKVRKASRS
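Material: GST-tagged GASC-1 (JMJD2C) catalytic fragment, aa 2-372 / Quantity: enzyme final amount 10 nM / Medium: HEPES buffer, pH 7.5, plus ascorbate / Doses: one test concentration per compound / Incubation: 30 min reaction, 60 min detection, RT / Measured by: LANCE TR-FRET / Read-out: inhibition from TR-FRET ratio decrease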
IDH1 R132H inh – inhibitors of IDH1 R132H reductase, primary screen, biochemical, plate reader, single point | diaphorase/resazurin fluorescence, 60 min | Isocitrate dehydrogenase [NADP] cytoplasmic (Homo sapiens), O75874 | inhibition, % at 10 µM | hit rate 0.18% among 70,000 | AID 624101, 2012; in the data active means inhibition above about 34%; inconclusive means no clear call, values can overlap the other calls; inactive means below about 11%
Target sequence (O75874 whole entry R132H): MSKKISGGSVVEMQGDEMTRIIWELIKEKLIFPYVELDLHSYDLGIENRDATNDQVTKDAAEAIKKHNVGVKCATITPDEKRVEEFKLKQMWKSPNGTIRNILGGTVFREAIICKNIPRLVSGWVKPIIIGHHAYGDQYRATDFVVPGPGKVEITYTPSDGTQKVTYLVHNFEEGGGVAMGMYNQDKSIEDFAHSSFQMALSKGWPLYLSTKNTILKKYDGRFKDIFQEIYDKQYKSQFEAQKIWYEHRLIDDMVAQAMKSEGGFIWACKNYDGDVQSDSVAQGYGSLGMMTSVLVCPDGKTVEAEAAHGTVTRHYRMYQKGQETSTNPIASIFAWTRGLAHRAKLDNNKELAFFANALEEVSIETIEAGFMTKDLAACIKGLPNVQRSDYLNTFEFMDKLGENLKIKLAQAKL
Pf Dd2 inh – P. falciparum Dd2 growth inhibitors, primary screen, SYBR Green fluorescence, single dose replicates. 72 h; active compounds read low. AID 1159554, 2015. hit rate 2.3% among 94,000. activity change, % at 10 µM; in the data active means activity change below about -80%; inconclusive means no clear call, values can overlap the other calls
T cruzi growth-1 – T. cruzi intracellular proliferation inhibitors, primary screen, cell-based, beta-gal Tulahuen parasites, NIH3T3 host, luminescence | T. cruzi beta-gal in NIH3T3, GalScreen luminescence, 90 h | inhibition, % at 8.34 µM | hit rate 5.9% among 77,000 | AID 624255, 2012;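 active means mean inhibition above about 93%, with at least 55% of replicates each passing it, limit read from the data, passing the limit was not always enough; inconclusive means only one of those two conditions holds; inactive means neither condition holds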
T cruzi growth-2 – T. cruzi intracellular proliferation inhibitors, confirmation, cell-based, NIH3T3 host, beta-gal parasite, luminescence, cherry-pick; hit rate 72% among 5,600; shares compounds with T cruzi growth-1; T. cruzi beta-gal in NIH3T3, GalScreen luminescence, 90 h; inhibition, % at 8.35 µM;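 active means mean replicate inhibition above about 95% and at least 55% of replicates individually reaching it, limit read from the data; inconclusive means only one of the two criteria is met; inactive means neither criterion is met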
T cruzi growth-3 – inhibitors of intracellular T. cruzi replication, confirmation, NIH3T3 host cells, beta-gal parasites, cherry-pick, set 2 | shares compounds with T cruzi growth-1 | T. cruzi beta-gal in NIH3T3, GalScreen luminescence, 90 h | inhibition, % at 2.09 µM | hit rate 21% among 5,600 | AID 651740, 2012;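 active means mean inhibition above about 95%, with at least 55% of replicates also reaching it, limit read from the data; inconclusive means meets just one of the two conditions; inactive means meets neither condition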
NIH3T3 tox – cytotoxicity in mouse NIH/3T3 fibroblasts, confirmation, cytotoxicity control for T. cruzi proliferation inhibitor project, cell-based, cherry-pick, single point; shares compounds with T cruzi growth-1; AID 651742, 2012; cytotoxicity (signal decrease), % at 8.35 µM; hit rate 14% among 5,600; NIH/3T3 viability, CellTiter-Glo ATP luminescence, 90 h;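 active means mean signal decrease across replicates above about 35% based on untreated-well scatter, with enough replicates individually passing, limit read from the data; inconclusive means no rule stated though some were filed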
3T3 cytotox 2 – NIH/3T3 fibroblast cytotoxicity, confirmation, cytotoxicity control, cell-based, cherry-pick, single point, set 2 | shares compounds with T cruzi growth-1 | AID 651744, 2012 | inhibition, % at 24.9 µM | hit rate 56% among 5,600 | NIH/3T3 viability, CellTiter-Glo ATP luminescence, 90 h;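 active means mean loss of cell viability signal at or above a set limit, and enough replicates individually reaching it; inconclusive means meets only the mean limit or only the replicate share; inactive means meets neither condition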
Large screens that a line does not name were inactive (follow-up assays come after a bar, where shown); ! = not active in a repeat. A selection: hits, their analogues and other compounds. The true share with any hit is near 5.8%.

Cc1noc(C)c1S(=O)(=O)Nc1ccc2c(c1)C(=O)N([C@@H](C)CO)C[C@@H](C)[C@H](CN(C)S(=O)(=O)c1ccc(Cl)cc1)OCCCC[C@@H](C)O2	none (no result: IDH1 R132H inh)
O=C(C[C@@H]1CC[C@@H]2[C@H](COC[C@H](O)CN2Cc2nccs2)O1)NCc1ccc(Oc2ccccc2)cc1	none (no result: IDH1 R132H inh, T cruzi growth-1)
C[C@@H]1CCCCO[C@H](CN(C)Cc2ccc(C(=O)O)cc2)[C@H](C)CN([C@H](C)CO)C(=O)c2cc(NC(=O)Nc3ccc(C(F)(F)F)cc3)ccc2O1	none (no result: IDH1 R132H inh)
COc1ccccc1C#Cc1ccc2c(c1)O[C@@H](CN(C)Cc1ccccc1)[C@H](C)CN([C@H](C)CO)S2(=O)=O	T cruzi growth-1 118.2 | T cruzi growth-2 inconclusive | T cruzi growth-3 111.9 | NIH3T3 tox 45.3 | 3T3 cytotox 2 106.0
O=C(C[C@@H]1CC[C@H]2[C@@H](COC[C@H](O)CN2Cc2ccc(Cl)cc2)O1)Nc1nccs1	none (no result: IDH1 R132H inh)
CC1(C)NC(=O)N(CCCOc2ccccc2CO)C1=O	none (no result: KDM4C inh, Pf Dd2 inh, T cruzi growth-1)
CC(C)CC#Cc1ccc2c(c1)O[C@H](CN(C)C(=O)Nc1ccccc1)[C@@H](C)CN([C@H](C)CO)S2(=O)=O	T cruzi growth-1 117! | T cruzi growth-2 107 | T cruzi growth-3 inactive | NIH3T3 tox inactive | 3T3 cytotox 2 inconclusive
C[C@@H]1CCCCO[C@H](CN(C)S(=O)(=O)c2ccc(F)cc2)[C@@H](C)CN([C@@H](C)CO)C(=O)c2cc(NS(=O)(=O)c3ccc(F)cc3)ccc2O1	T cruzi growth-1 111 | T cruzi growth-2 103 | T cruzi growth-3 inactive | NIH3T3 tox inactive | 3T3 cytotox 2 inactive
Cc1ccc(S(=O)(=O)Nc2ccc3c(c2)C(=O)N([C@@H](C)CO)C[C@@H](C)[C@@H](CN(C)S(=O)(=O)c2c(C)noc2C)OCCCC[C@@H](C)O3)cc1	T cruzi growth-1 98 | T cruzi growth-2 107 | T cruzi growth-3 inactive | NIH3T3 tox inactive | 3T3 cytotox 2 inactive
C[C@H](CO)N1C[C@H](C)[C@H](CN(C)CC2CC2)Oc2c(NC(=O)Nc3ccc(C(F)(F)F)cc3)cccc2C1=O	T cruzi growth-1 118 | T cruzi growth-2 101 | T cruzi growth-3 100 | NIH3T3 tox inactive | 3T3 cytotox 2 inactive
COc1cc([N+](=O)[O-])ccc1NC(=O)CN(C)S(=O)(=O)c1ccccc1	none (no result: KDM4C inh, Pf Dd2 inh, T cruzi growth-1)
C[C@H]1CN([C@@H](C)CO)S(=O)(=O)c2ccc(C3=CCCC3)cc2O[C@H]1CN(C)Cc1ccccc1F	none
CC(C)CC#Cc1ccc2c(c1)O[C@@H](CN(C)C(=O)Nc1ccccc1F)[C@@H](C)CN([C@H](C)CO)S2(=O)=O	T cruzi growth-1 108 | T cruzi growth-2 106 | T cruzi growth-3 inconclusive | NIH3T3 tox inactive | 3T3 cytotox 2 99
CCOc1ccccc1NC(=O)CSc1nc2ccccc2c(=O)n1-c1ccc(Cl)cc1	none (no result: KDM4C inh, Pf Dd2 inh, T cruzi growth-1)
Cc1ccc(S(=O)(=O)N(C)C[C@H]2OCCCC[C@@H](C)Oc3ccc(NC(=O)NC4CCCCC4)cc3C(=O)N([C@H](C)CO)C[C@H]2C)cc1	T cruzi growth-1 98.7 (no result: IDH1 R132H inh) | T cruzi growth-2 104.9 | T cruzi growth-3 inconclusive | NIH3T3 tox inactive | 3T3 cytotox 2 inactive
COc1ccc(CN(C)C[C@H]2OCCCC[C@H](C)Oc3ccc(NC(=O)C4CCCCC4)cc3C(=O)N([C@@H](C)CO)C[C@@H]2C)cc1	T cruzi growth-1 104.4 | T cruzi growth-2 106.7 | T cruzi growth-3 inactive | NIH3T3 tox inactive | 3T3 cytotox 2 68.6
Cc1ccc(-c2ccc([C@H]3[C@H](CO)N4CCCCN(C(=O)Nc5cccc(F)c5)C[C@@H]34)cc2)cc1	T cruzi growth-1 105.7 (no result: IDH1 R132H inh) | T cruzi growth-2 99.5 | T cruzi growth-3 inconclusive | NIH3T3 tox 118.0 | 3T3 cytotox 2 105.3
C[C@@H]1CN([C@H](C)CO)C(=O)c2cc(NC(=O)Nc3ccc(C(F)(F)F)cc3)ccc2O[C@@H]1CN(C)S(=O)(=O)c1cccs1	T cruzi growth-1 inconclusive | T cruzi growth-2 107.8 | T cruzi growth-3 inactive | NIH3T3 tox inactive | 3T3 cytotox 2 40.1
O=C1c2c(O)cc(O)c([C@@H]3C(=O)c4c(O)cc(O)cc4O[C@H]3c3ccc(O)cc3)c2O[C@@H](c2ccc(O)cc2)[C@@H]1O	none (no result: KDM4C inh, Pf Dd2 inh, T cruzi growth-1)
O=C(Nc1cccc(F)c1)N1CCCCN2[C@@H](CO)[C@H](c3ccc(C#Cc4cccnc4)cc3)[C@@H]2C1	T cruzi growth-1 103.0 (no result: IDH1 R132H inh) | T cruzi growth-2 103.2 | T cruzi growth-3 inactive | NIH3T3 tox inactive | 3T3 cytotox 2 101.2
CCOC(=O)CC(c1ccccc1)S(=O)(=O)O (stereo unspecified)	none (no result: KDM4C inh, Pf Dd2 inh, T cruzi growth-1)
O=S(=O)(c1ccc(F)cc1)N1CCCCN2[C@H](CO)[C@H](c3ccc(-c4ccccc4F)cc3)[C@@H]2C1	T cruzi growth-1 110.6 (no result: KDM4C inh, IDH1 R132H inh) | T cruzi growth-2 104.3 | T cruzi growth-3 inactive | NIH3T3 tox inactive | 3T3 cytotox 2 93.6
CS(=O)(=O)N(CC(=O)Nc1cccc([N+](=O)[O-])c1)Cc1ccc(Cl)cc1	none (no result: KDM4C inh, Pf Dd2 inh, T cruzi growth-1)
C[C@H](CO)N1C[C@H](C)[C@@H](CN(C)Cc2ccc3c(c2)OCO3)Oc2ncc(/C=C/c3ccccc3)cc2C1=O	none
C[C@@H]1CCCCO[C@H](CN(C)Cc2ccc(Cl)c(Cl)c2)[C@@H](C)CN([C@@H](C)CO)C(=O)c2cc(NC(=O)Nc3ccc(F)cc3)ccc2O1	T cruzi growth-1 100.8 | T cruzi growth-2 inactive | T cruzi growth-3 112.4 | NIH3T3 tox inactive | 3T3 cytotox 2 33.5
O=C(C[C@H]1CC[C@H]2[C@@H](COC[C@@H](O)CN2CCC(F)(F)F)O1)NCc1ccc(Oc2ccccc2)cc1	T cruzi growth-1 107.8 (no result: IDH1 R132H inh, Pf Dd2 inh) | T cruzi growth-2 inactive | T cruzi growth-3 inactive | NIH3T3 tox 39.1 | 3T3 cytotox 2 inactive
O=C(C[C@H]1CC[C@H]2[C@@H](COC[C@H](O)CN2Cc2cc(F)ccc2F)O1)N[C@@H]1CCN(Cc2ccccc2)C1	T cruzi growth-1 96 (no result: IDH1 R132H inh) | T cruzi growth-2 inactive | T cruzi growth-3 inactive | NIH3T3 tox inactive | 3T3 cytotox 2 inconclusive
O=C(CN1CCOCC1)N1CCCCN2[C@H](CO)[C@@H](c3ccc(/C=C/c4ccccc4)cc3)[C@@H]2C1	none (no result: IDH1 R132H inh)
C[C@H](CO)N1C[C@H](C)[C@H](CN(C)C(=O)Nc2cccc(F)c2)Oc2cc(/C=C/c3ccccc3)ccc2S1(=O)=O	T cruzi growth-1 123.6 | T cruzi growth-2 104.8 | T cruzi growth-3 111.4 | NIH3T3 tox 39.3 | 3T3 cytotox 2 36.8

Screening results from PubChem.
